Measurements published in ChEMBL document CHEMBL1147690, “A cassette-dosing approach for improvement of oral bioavailability of dual TACE/MMP inhibitors” (Bioorg Med Chem Lett, 2006).
pIC50, pKi: −log10 of the molar value.

Columns and labels:
Collagenase 3 = Collagenase 3 (Homo sapiens, UniProt P45452); experiment: Binding affinity to recombinant MMP13
[1] = target: T1, Disintegrin and metalloproteinase domain-containing protein 17 (Homo sapiens, UniProt P78536); experiment: Binding affinity to recombinant TACE
T1 sequence (P78536 whole entry, the tested form may be a part): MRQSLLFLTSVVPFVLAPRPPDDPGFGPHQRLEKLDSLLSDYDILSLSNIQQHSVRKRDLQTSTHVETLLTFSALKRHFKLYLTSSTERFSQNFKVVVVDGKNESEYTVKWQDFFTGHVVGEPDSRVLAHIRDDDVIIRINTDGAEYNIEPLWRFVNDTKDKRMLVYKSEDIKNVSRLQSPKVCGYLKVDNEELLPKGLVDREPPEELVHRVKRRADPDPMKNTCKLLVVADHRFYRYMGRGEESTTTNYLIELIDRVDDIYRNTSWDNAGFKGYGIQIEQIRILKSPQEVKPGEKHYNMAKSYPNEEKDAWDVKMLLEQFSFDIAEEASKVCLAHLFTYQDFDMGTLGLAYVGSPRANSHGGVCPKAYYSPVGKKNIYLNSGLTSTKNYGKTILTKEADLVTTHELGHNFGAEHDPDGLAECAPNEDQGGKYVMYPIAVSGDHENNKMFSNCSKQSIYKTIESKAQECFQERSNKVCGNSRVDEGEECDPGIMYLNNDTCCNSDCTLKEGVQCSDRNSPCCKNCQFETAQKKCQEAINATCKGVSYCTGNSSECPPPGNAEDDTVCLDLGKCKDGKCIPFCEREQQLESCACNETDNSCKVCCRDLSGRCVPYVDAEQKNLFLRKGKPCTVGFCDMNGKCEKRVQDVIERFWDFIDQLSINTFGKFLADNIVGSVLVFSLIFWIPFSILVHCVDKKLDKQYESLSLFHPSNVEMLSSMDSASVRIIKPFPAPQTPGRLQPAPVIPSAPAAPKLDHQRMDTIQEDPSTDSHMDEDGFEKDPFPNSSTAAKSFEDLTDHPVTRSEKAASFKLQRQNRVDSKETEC

[2] = target: T1, Disintegrin and metalloproteinase domain-containing protein 17; experiment: Inhibition of LPS/interferon gamma-stimulated TNFalpha release from HPBMC; type: functional
[3] = Clearance in rat at 1 mg/kg, iv and 3 mg/kg, po; type: ADME, organism-based; details: in vivo
In short: (§1)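 Conscious, permanently cannulated rats (n = 4) were dosed with a five-compound cassette or a single compound. Dosing was 1 mg/kg iv into the femoral vein (30% N-methyl-2-pyrrolidone in PEG 200) and 3 mg/kg po by gavage (3% ethanol in corn oil), in the same animals with a 48 h washout. Femoral-artery plasma was sampled for 24 h (iv) or 7 h (po), acetonitrile-precipitated and analysed by HPLC/MS.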

[4] = Volume of distribution in rat at 1 mg/kg, iv and 3 mg/kg, po; type: ADME, organism-based; details: in vivo, read-out: Vdss; in short: as §1
Rattus norvegicus = experiment: Cmax in rat at 3 mg/kg, po normalized to 1 mg/kg; type: ADME, organism-based; parameters: dose 3 mg/kg, route oral; details: in vivo; in short: as §1
[5] = Oral bioavailability in rat at 1 mg/kg, iv and 3 mg/kg, po; type: ADME, organism-based; details: in vivo; in short: as §1
Interstitial collagenase = target: T2, Interstitial collagenase (Homo sapiens, UniProt P03956); experiment: Binding affinity to recombinant MMP1
T2 sequence (P03956 whole entry): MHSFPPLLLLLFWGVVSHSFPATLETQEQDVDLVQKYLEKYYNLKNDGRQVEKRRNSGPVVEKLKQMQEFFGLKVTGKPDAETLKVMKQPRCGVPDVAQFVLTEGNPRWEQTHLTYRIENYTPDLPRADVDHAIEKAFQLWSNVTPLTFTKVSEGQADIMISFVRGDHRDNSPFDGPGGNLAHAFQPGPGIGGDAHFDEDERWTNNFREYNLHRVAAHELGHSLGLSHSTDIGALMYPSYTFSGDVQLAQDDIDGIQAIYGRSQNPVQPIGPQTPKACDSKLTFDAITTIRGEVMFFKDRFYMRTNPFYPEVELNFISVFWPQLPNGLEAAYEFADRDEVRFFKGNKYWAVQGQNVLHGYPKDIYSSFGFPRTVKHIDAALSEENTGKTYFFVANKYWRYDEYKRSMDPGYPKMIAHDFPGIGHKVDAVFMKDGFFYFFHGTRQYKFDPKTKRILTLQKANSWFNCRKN

Stromelysin-1 = Stromelysin-1 (Homo sapiens, UniProt P08254); experiment: Binding affinity to recombinant MMP3
Sequence of Stromelysin-1 (P08254 whole entry): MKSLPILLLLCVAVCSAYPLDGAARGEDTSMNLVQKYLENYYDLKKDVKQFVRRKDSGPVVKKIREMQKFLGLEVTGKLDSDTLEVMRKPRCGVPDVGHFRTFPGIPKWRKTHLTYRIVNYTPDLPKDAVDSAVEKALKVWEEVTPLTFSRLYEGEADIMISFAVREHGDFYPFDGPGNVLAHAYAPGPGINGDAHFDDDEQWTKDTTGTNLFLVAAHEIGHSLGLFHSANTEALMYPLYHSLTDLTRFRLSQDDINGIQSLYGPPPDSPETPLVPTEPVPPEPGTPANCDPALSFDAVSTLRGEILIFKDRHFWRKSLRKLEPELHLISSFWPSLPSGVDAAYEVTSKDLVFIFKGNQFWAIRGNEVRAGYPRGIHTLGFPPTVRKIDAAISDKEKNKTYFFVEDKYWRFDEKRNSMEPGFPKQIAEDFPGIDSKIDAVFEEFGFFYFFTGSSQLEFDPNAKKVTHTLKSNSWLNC
In short: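 Recombinant enzyme activity measured by a fluorimetric assay.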

Compound | pKi (Collagenase 3) | clearance [3] [mL/min/kg] | Vd [4] [L/kg] | Cmax (Rattus norvegicus) [nM] | bioavailability [5] [%] | pKi (Interstitial collagenase) | pKi [1] | pIC50 [2] | pKi (Stromelysin-1)
CN1C(=O)N(C[C@H](C(=O)NO)[C@@H](CC2CCCC2)C(=O)N2CCCCC2)C(=O)C1(C)C |  |  |  |  |  |  | 6.64 | < 5.00 | 
CNC(=O)[C@@H](NC(=O)[C@H](c1ccc(OC)cc1)[C@H](CN1C(=O)N(C)C(C)(C)C1=O)C(=O)NO)C(C)(C)C | 8.52 |  |  |  |  | 9.15 | 7.24 | 6.32 | 7.92
CC[C@H](C(=O)NO)[C@H](C(=O)N1CCCC[C@H]1C(=O)NC)c1ccc(Cl)cc1 | 8.70 | 28.1 | 16.7 | 388.6 | 47.1 | 9.15 | 8.30 | 6.50 | 
COc1ccc([C@@H](C(=O)N2CCCCC2)[C@H](CN2C(=O)N(C)C(C)(C)C2=O)C(=O)NO)cc1 | 7.72 |  |  |  |  | 7.08 | 6.49 | < 5.00 | 6.73

The next lines start with results.

pKi (Collagenase 3) | clearance [3] [mL/min/kg] | Vd [4] [L/kg] | Cmax (Rattus norvegicus) [nM] | bioavailability [5] [%] | pKi (Interstitial collagenase) | Compound | pKi [1] | pIC50 [2] | pKi (Stromelysin-1)
8.00 | 23.2 | 1.06 | 38.1 | 8.4 | 7.64 | CNC(=O)[C@@H]1CCCCN1C(=O)[C@H](c1ccc(OC)cc1)[C@H](CO)C(=O)NO | 8.10 | < 5.00 | 
8.15 |  |  |  |  | 7.60 | CC[C@H](C(=O)NO)[C@H](C(=O)N1CCCC[C@H]1C(=O)NC)c1ccc(OC)cc1 | 8.10 | 6.08 | 7.96
9.30 | 10 | 0.34 | 42.7 | 3.2 | 9.00 | CNC(=O)[C@@H](NC(=O)C(c1ccc(OC)cc1)C(CO)C(=O)NO)C(C)(C)C (single isomer, unassigned) |  | 7.32 | 
7.26 |  |  |  |  | 6.67 | COc1ccc([C@@H](C(=O)N2CCCCC2)[C@H](CO)C(=O)NO)cc1 | 7.18 | < 5.00 | 6.52
